Measurements taken from ChEMBL document CHEMBL4229550, “An antimycobacterial pleuromutilin analogue effective against dormant bacilli” (Bioorg Med Chem, 2018).
In brackets after ≈: the same amount, converted by molar mass. Activity calls are given as the source filed them. The calls are words filed in the database; no cut-off is given here.

How the values were obtained:
Staphylococcus aureus = experiment: Antibacterial activity against Staphylococcus aureus BAA 44 incubated for 24 hrs under aerobic condition by MABA; type: functional; details: BAA 44, 24 h, read-out: MIC100
How it was run: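 Mid-log cultures at OD 0.5 were exposed to serial dilutions under aerobic conditions at 37 °C for 24 h. Resazurin was then added from a 0.08% stock for 1 h. MIC100 was the lowest concentration where the dye stayed blue (pink means growth). Absorbance was also read at 570 and 600 nm.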

Acinetobacter baumannii = experiment: Bactericidal activity against Acinetobacter baumannii ATCC 19606 incubated for 24 hrs under aerobic condition by MABA; type: functional; details: ATCC 19606 = CIP 70.34 = JCM 6841, 24 h
[1] = AUC (0 to 24 hrs) in Balb/c mouse lung at 30 mg/kg, po; type: ADME, organism-based; design: dose 30 mg/kg, time < 24 hr, route oral; details: in vivo
Escherichia coli [2] = experiment: Inhibition of protein translation/transcription in Escherichia coli S30 cell extract using circular DNA with pBESTluc after 60 mins by luciferase reporter gene assay; type: functional; details: 1 h
How it was run: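 E. coli S30 circular-DNA coupled transcription/translation kit with the pBESTluc template (firefly luciferase under the tac promoter). S30 extract, amino acids and premix are combined with compound in DMSO, and the reaction is started with DNA. Incubation is 60 min at 37 °C, stopped on ice, then luciferase luminescence is read.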

Escherichia coli [3] = experiment: Inhibition of protein translation/transcription in Escherichia coli S30 cell extract at 0.1 ug/ml using circular DNA with pBESTluc after 60 mins by luciferase reporter gene assay; type: functional
How it was run: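 Coupled transcription/translation used E. coli S30 extract, amino acid mix and premix, with the pBESTluc template carrying firefly luciferase under the tac promoter. Compounds were added in DMSO and reactions were started with DNA. Incubation was 60 min at 37 °C, stopped on ice, and luciferase was read after adding assay substrate.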

[4] = test system: Mycobacterium tuberculosis; experiment: Antibacterial activity against Mycobacterium tuberculosis; type: functional; details: read-out: MIC100
How it was run: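 Mtb H37Rv grown in 7H9/OADC at 37 °C with shaking to OD600 0.5. The 0.5-OD culture is exposed aerobically to serial dilutions for 15 days at 37 °C. Resazurin (0.02% stock) is then added for 4 h at 37 °C with shaking.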

For `CC[C@]1(C)C[C@@H](OC(=O)CSC(C)(C)CNC(=O)[C@H](N)CC(C)C)[C@]2(C)[C@H](C)CC[C@]3(CC[C@@H](O)[C@H]32)[C@@H](C)[C@@H]1O`, the MIC (Staphylococcus aureus) was > 25 µg/mL, the MBC (Acinetobacter baumannii) was 3.13 µg/mL (≈ 5.37 µM) and the AUC [1] was 66281 ng·h/g. For the same compound, the IC50 (Escherichia coli [2]) was 0.09 µg/mL (≈ 0.154 µM), the inhibition (Escherichia coli [3]) was “Active” and the MIC [4] was < 6.25 µg/mL.
